How the values were obtained:
Stomach [1] = experiment: Biodistribution in Kunming mouse stomach assessed per organ at 1 uCi, iv after 120 mins by gamma counting; type: ADME, organism-based; conditions: in vivo, 2 h
Outline: (§1)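 Radioiodinated tracers given intravenously to normal mice; organs taken at 2, 15, 30, 60, 120 and 240 min after injection. Uptake expressed as % ID/g, mean ± SD of 5 mice; stomach values carry a table footnote.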

Stomach [2] = experiment: Biodistribution in Kunming mouse stomach assessed per organ at 1 uCi, iv after 240 mins by gamma counting; type: ADME, organism-based; conditions: in vivo, 4 h; outline: as §1
Lung [3] = experiment: Biodistribution in Kunming mouse lung at 1 uCi, iv after 60 mins by gamma counting; type: ADME, organism-based; conditions: in vivo, 1 h
Outline: (§2)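 125I-labeled tracer given intravenously to normal mice. Organs and blood were sampled at 2, 15, 30, 60, 120 and 240 min after injection. Uptake is expressed as % ID/g, averaged over 5 mice ± SD.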

Brain [4] = experiment: Biodistribution in Kunming mouse brain at 1 uCi, iv after 60 mins by gamma counting; type: ADME, organism-based; conditions: in vivo, 1 h; outline: as §2
Spleen [5] = experiment: Biodistribution in Kunming mouse spleen at 1 uCi, iv after 240 mins by gamma counting; type: ADME, organism-based; conditions: in vivo, 4 h; outline: as §2
[6] = Octanol-phosphate buffer partition coefficient, log D of the compound at pH 7.4; type: physicochemical
Outline: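 Radioiodinated tracer partitioned between n-octanol and PBS at pH 7.4; log D reported as mean ± SD.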

Muscle tissue = experiment: Biodistribution in Kunming mouse muscle at 1 uCi, iv after 30 mins by gamma counting; type: ADME, organism-based; conditions: in vivo, 0.5 h; outline: as §2
Spleen [7] = experiment: Biodistribution in Kunming mouse spleen at 1 uCi, iv after 60 mins by gamma counting; type: ADME, organism-based; conditions: in vivo, 1 h; outline: as §1
Liver [8] = experiment: Biodistribution in Kunming mouse liver at 1 uCi, iv after 2 mins by gamma counting; type: ADME, organism-based; conditions: in vivo; outline: as §2
Brain [9] = experiment: Biodistribution in Kunming mouse brain at 1 uCi, iv after 15 mins by gamma counting; type: ADME, organism-based; conditions: in vivo, 0.25 h; outline: as §2
Liver [10] = experiment: Biodistribution in Kunming mouse liver at 1 uCi, iv after 120 mins by gamma counting; type: ADME, organism-based; conditions: in vivo, 2 h; outline: as §2
Kidney [11] = experiment: Biodistribution in Kunming mouse kidney at 1 uCi, iv after 240 mins by gamma counting; type: ADME, organism-based; conditions: in vivo, 4 h; outline: as §2
Brain [12] = experiment: Biodistribution in Kunming mouse brain at 1 uCi, iv after 120 mins by gamma counting; type: ADME, organism-based; conditions: in vivo, 2 h; outline: as §2
Spleen [13] = experiment: Biodistribution in Kunming mouse spleen at 1 uCi, iv after 30 mins by gamma counting; type: ADME, organism-based; conditions: in vivo, 0.5 h; outline: as §2
Kidney [14] = experiment: Biodistribution in Kunming mouse kidney at 1 uCi, iv after 15 mins by gamma counting; type: ADME, organism-based; conditions: in vivo, 0.25 h; outline: as §2
Kidney [15] = experiment: Biodistribution in Kunming mouse kidney at 1 uCi, iv after 2 mins by gamma counting; type: ADME, organism-based; conditions: in vivo; outline: as §2
Spleen [16] = experiment: Biodistribution in Kunming mouse spleen at 1 uCi, iv after 120 mins by gamma counting; type: ADME, organism-based; conditions: in vivo, 2 h; outline: as §2
Lung [17] = experiment: Biodistribution in Kunming mouse lung at 1 uCi, iv after 240 mins by gamma counting; type: ADME, organism-based; conditions: in vivo, 4 h; outline: as §2
Blood [18] = experiment: Biodistribution in Kunming mouse blood at 1 uCi, iv after 240 mins by gamma counting; type: ADME, organism-based; conditions: in vivo, 4 h; outline: as §2
Kidney [19] = experiment: Biodistribution in Kunming mouse kidney at 1 uCi, iv after 30 mins by gamma counting; type: ADME, organism-based; conditions: in vivo, 0.5 h; outline: as §2
Lung [20] = experiment: Biodistribution in Kunming mouse lung at 1 uCi, iv after 15 mins by gamma counting; type: ADME, organism-based; conditions: in vivo, 0.25 h; outline: as §2
Heart [21] = experiment: Biodistribution in Kunming mouse heart at 1 uCi, iv after 2 mins by gamma counting; type: ADME, organism-based; conditions: in vivo; outline: as §2
Heart [22] = experiment: Biodistribution in Kunming mouse heart at 1 uCi, iv after 30 mins by gamma counting; type: ADME, organism-based; conditions: in vivo, 0.5 h; outline: as §2
Blood [23] = experiment: Biodistribution in Kunming mouse blood at 1 uCi, iv after 120 mins by gamma counting; type: ADME, organism-based; conditions: in vivo, 2 h; outline: as §2
Lung [24] = experiment: Biodistribution in Kunming mouse lung at 1 uCi, iv after 2 mins by gamma counting; type: ADME, organism-based; conditions: in vivo; outline: as §2
Stomach [25] = experiment: Biodistribution in Kunming mouse stomach assessed per organ at 1 uCi, iv after 60 mins by gamma counting; type: ADME, organism-based; conditions: in vivo, 1 h; outline: as §1
Blood [26] = experiment: Biodistribution in Kunming mouse blood at 1 uCi, iv after 60 mins by gamma counting; type: ADME, organism-based; conditions: in vivo, 1 h; outline: as §2

In the case of `O=C(/C=C/c1ccccc1)n1ccc2cc([125I])ccc21`, the Drug uptake (Stomach [1]) is reported as 2.29 %ID, the Drug uptake (Stomach [2]) is reported as 1.3 %ID and the Drug uptake (Lung [3]) is reported as 2.66 % ID/g. It also gave a Drug uptake (Brain [4]) of 0.77 % ID/g, a Drug uptake (Spleen [5]) of 0.59 % ID/g and a logD [6] of 2.53. It also gave a Drug uptake (Muscle tissue) of 2.06 % ID/g, a Drug uptake (Spleen [7]) of 1.85 % ID/g and a Drug uptake (Liver [8]) of 15.89 % ID/g. The Drug uptake (Brain [9]) was 1.98 % ID/g, the Drug uptake (Liver [10]) was 4.86 % ID/g and the Drug uptake (Kidney [11]) was 2.22 % ID/g. It also gave a Drug uptake (Brain [12]) of 0.33 % ID/g, a Drug uptake (Spleen [13]) of 1.71 % ID/g and a Drug uptake (Kidney [14]) of 9.68 % ID/g. For the same molecule, the Drug uptake (Kidney [15]) was 11.22 % ID/g, the Drug uptake (Spleen [16]) was 0.63 % ID/g and the Drug uptake (Lung [17]) was 1.27 % ID/g. For the same molecule, the Drug uptake (Blood [18]) was 1.07 % ID/g, the Drug uptake (Kidney [19]) was 10.16 % ID/g and the Drug uptake (Lung [20]) was 6.73 % ID/g. It also gave a Drug uptake (Heart [21]) of 10.72 % ID/g, a Drug uptake (Heart [22]) of 2.07 % ID/g and a Drug uptake (Blood [23]) of 1.61 % ID/g. The Drug uptake (Lung [24]) was 14.5 % ID/g, the Drug uptake (Stomach [25]) was 2.08 %ID and the Drug uptake (Blood [26]) was 2.88 % ID/g.

Source: ChEMBL document CHEMBL1828568, “Novel imaging agents for β-amyloid plaque based on the N-benzoylindole core” (Bioorg Med Chem Lett, 2011)
